Reference: ChEMBL document CHEMBL1126267, “A novel synthesis and potent antiinflammatory activity of 4-hydroxy-2(1H)-oxo-1-phenyl-1,8-naphthyridine-3-carboxamides” (1992)

What was measured:
Assay type in all cases: functional
[1] = system: Rattus norvegicus; experiment: Inhibition of Zymosan-induced rat's paw edema(ZPE) after peroral administration of 100 mg/kg dose.; conditions: route oral
Outline: (§1)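 Male Wistar rats (about 150 g) were dosed orally with compound suspended in 5% arabic gum, 1 h before a subplantar hind-paw injection of 0.1 mL saline. The irritant was 1% zymosan for 33 or 1% λ-carrageenin for 34. Paw volume was measured by plethysmograph before dosing and at 4 h (zymosan) or 3 h (carrageenin). Swelling is relative to initial volume, as mean ± SEM. % inhibition is versus the control group's mean swelling.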

[2] = system: Rattus norvegicus; experiment: Compound was tested for the inhibition of Zymosan-induced rat's paw edema(ZPE) after peroral administration of 30 mg/kg dose; conditions: route oral
Outline: (§2)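 Male Wistar rats weighing about 150 g were dosed orally with compound suspended in 5% arabic gum. 1 h later, 1% zymosan in 0.1 mL saline was injected subplantarly into the hind paw. Paw volume was measured by plethysmograph before dosing and 4 h after zymosan, with edema as the volume difference. Inhibition % was derived from mean swelling versus the control group.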

[3] = system: Rattus norvegicus; experiment: Antiinflammatory activity on Zymosan-induced rat's paw edema(ZPE) after peroral administration of 10 mg/kg dose with control swelling of 68.1%; conditions: route oral; outline: as §2
[4] = system: Rattus norvegicus; experiment: Antiinflammatory activity on Carrageenan rat's paw edema(CPE) after peroral administration of 10 mg/kg dose with control swelling of 75.8%; conditions: route oral
[5] = system: Rattus norvegicus; experiment: Compound was tested for the inhibition of rat reversed passive Arthus pleurisy after peroral administration of 10 mg/kg dose at 0.37+/-0.07 mL of exudate volume (injected intrapleurally); conditions: route oral
Outline: (§3)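 Male Wistar rats (about 250 g) were given compound orally before the antiserum. Under ether anesthesia, 0.2 mL rabbit anti-egg albumin antiserum was injected intrapleurally. After 30 min, egg albumin (15 mg/100 g body weight in 0.1 mL saline) was given iv. Rats were killed 4.5 h later and the thoracic cavity was rinsed with 5 mL saline. Exudate volume and infiltrated cell number were measured, with inhibition % versus controls as mean ± SEM.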

[6] = system: Rattus norvegicus; experiment: Compound was tested for the inhibition of Zymosan-induced rat's paw edema(ZPE) after peroral administration of 10 mg/kg dose; conditions: po; outline: as §2
[7] = system: Rattus norvegicus; experiment: Compound was tested for the inhibition of arachidonic acid-induced rat's paw edema(APE) after peroral administration of 10 mg/kg dose with control swelling of 51.6%; conditions: route oral
Outline: (§4)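 Test: arachidonic acid paw edema in male Wistar rats of about 150 g. Oral dosing in 5% arabic gum came 1 h before subplantar injection of 1% arachidonic acid sodium salt in 0.1 mL saline into the hind paw. Plethysmograph paw volume was read before dosing and 1 h post-irritant, and edema = volume difference. % inhibition was taken from mean swelling against controls.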

[8] = system: Rattus norvegicus; experiment: Compound was tested for the inhibition of rat reversed passive Arthus pleurisy after peroral administration of 100 mg/kg dose at 0.28+/-0.06 mL of exudate volume (injected intrapleurally); conditions: route oral; outline: as §3
[9] = system: Rattus norvegicus; experiment: Compound was tested for the inhibition of arachidonic acid-induced rat's paw edema(APE) after peroral administration of 10 mg/kg dose; conditions: route oral; outline: as §4
[10] = system: Rattus norvegicus; experiment: Compound was tested for the inhibition of rat reversed passive Arthus pleurisy after peroral administration of 25 mg/kg dose at 0.32+/-0.07 mL of exudate volume (injected intrapleurally); conditions: route oral
Outline: (§5)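 Male Wistar rats (about 250 g) under ether received 0.2 mL rabbit anti-egg-albumin antiserum intrapleurally. Thirty min later they got 15 mg EA/100 g body weight in 0.1 mL saline iv. Compounds were given orally beforehand. Rats were killed 4.5 h after induction and the thoracic cavity rinsed with 5 mL saline. Exudate volume and infiltrated cell count were read as mean ± SE. % inhibition is versus control.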

[11] = system: Rattus norvegicus; experiment: Compound was tested for the inhibition of arachidonic acid-induced rat's paw edema(APE) after peroral administration of 3 mg/kg dose; conditions: route oral; outline: as §4
[12] = system: Rattus norvegicus; experiment: Compound was tested for the inhibition of rat reversed passive Arthus pleurisy after peroral administration of 100 mg/kg dose at 0.28 mL of exudate volume with 0.86 mL of control (injected intrapleurally); conditions: route oral; outline: as §3
[13] = system: Rattus norvegicus; experiment: Compound was tested for the inhibition of arachidonic acid-induced rat's paw edema(APE) after peroral administration of 3 mg/kg dose with control swelling of 51.6%; conditions: route oral; outline: as §4
[14] = system: Rattus norvegicus; experiment: Antiinflammatory activity on Zymosan-induced rat's paw edema(ZPE) after peroral administration of 3 mg/kg dose with control swelling of 68.1%; conditions: route oral; outline: as §2
[15] = system: Rattus norvegicus; experiment: Compound was tested for the inhibition of Carrageenan rat's paw edema(CPE) after peroral administration of 3 mg/kg dose; conditions: route oral
[16] = system: Rattus norvegicus; experiment: Antiinflammatory activity on Zymosan-induced rat's paw edema(ZPE) after peroral administration of 30 mg/kg dose with control swelling of 68.1%; conditions: route oral; outline: as §2
[17] = system: Rattus norvegicus; experiment: Antiinflammatory activity on Carrageenan rat's paw edema(CPE) after peroral administration of 3 mg/kg dose with control swelling of 75.8%; conditions: route oral
[18] = system: Rattus norvegicus; experiment: Compound was tested for the inhibition of Carrageenan rat's paw edema(CPE) after peroral administration of 10 mg/kg dose
[19] = system: Rattus norvegicus; experiment: Compound was tested for the inhibition of rat reversed passive Arthus pleurisy after peroral administration of 5 mg/kg dose at 0.4+/-0.04 mL of exudate volume (injected intrapleurally); conditions: route oral; outline: as §5
[20] = system: Rattus norvegicus; experiment: Compound was tested for the inhibition of rat reversed passive Arthus pleurisy after peroral administration of 5 mg/kg dose at 3.54+/-0.06*10e6 no of cells; conditions: route oral; outline: as §5
[21] = system: Rattus norvegicus; experiment: Antiinflammatory activity on Carrageenan rat's paw edema(CPE) after peroral administration of 100 mg/kg dose with control swelling of 64.2%; conditions: route oral
[22] = system: Rattus norvegicus; experiment: Compound was tested for the inhibition of rat reversed passive Arthus pleurisy after peroral administration of 100 mg/kg dose at 2.96 +/- 0.16*10e6 no of cells; conditions: route oral; outline: as §3
[23] = system: Rattus norvegicus; experiment: Compound was tested for the inhibition of Zymosan-induced rat's paw edema(ZPE) after peroral administration of 3 mg/kg dose; conditions: route oral; outline: as §2
[24] = system: Rattus norvegicus; experiment: Compound was tested for the inhibition of arachidonic acid-induced rat's paw edema(APE) after peroral administration of 30 mg/kg dose with control swelling of 51.6%; conditions: route oral
[25] = system: Rattus norvegicus; experiment: Antiinflammatory activity on Zymosan-induced rat's paw edema(ZPE) after peroral administration of 100 mg/kg dose with control swelling of 71.7%; conditions: route oral; outline: as §2
[26] = system: Rattus norvegicus; experiment: Compound was tested for the inhibition of rat reversed passive Arthus pleurisy after peroral administration of 25 mg/kg dose at 4.25+/-0.1*10e6 no of cells; conditions: route oral; outline: as §5
[27] = system: Rattus norvegicus; experiment: Compound was tested for the inhibition of rat reversed passive Arthus pleurisy after peroral administration of 100 mg/kg dose at 2.96*10e6 no of cells with 3.86*10e6 cells of control; conditions: route oral; outline: as §3
[28] = system: Rattus norvegicus; experiment: Compound was tested for the inhibition of arachidonic acid-induced rat's paw edema(APE) after peroral administration of 30 mg/kg dose; conditions: route oral; outline: as §4
[29] = system: Rattus norvegicus; experiment: Compound was tested for the inhibition of rat reversed passive Arthus pleurisy after peroral administration of 10 mg/kg dose at 4.30+/-0.41*10e6 no of cells; conditions: route oral; outline: as §3
[30] = system: Rattus norvegicus; experiment: Inhibition of carrageenan-induced rat's paw edema (CPE) after peroral administration of 100 mg/kg dose.; conditions: route oral; outline: as §1
[31] = system: Rattus norvegicus; experiment: Antiinflammatory activity on Carrageenan rat's paw edema(CPE) after peroral administration of 30 mg/kg dose with control swelling of 75.8%; conditions: route oral
[32] = system: Rattus norvegicus; experiment: Compound was tested for the inhibition of rat reversed passive Arthus pleurisy after peroral administration of 100 mg/kg dose at 0.73 mL of exudate volume with 0.86 mL of control (injected intrapleurally); conditions: route oral; outline: as §3
[33] = system: Rattus norvegicus; experiment: Compound was tested for the inhibition of rat reversed passive Arthus pleurisy after peroral administration of 100 mg/kg dose at 3.37*10e6 no of cells with 3.86*10e6 cells of control; conditions: route oral; outline: as §5
[34] = system: Rattus norvegicus; experiment: Antiinflammatory activity on Carrageenan rat's paw edema(CPE) after peroral administration of 100 mg/kg dose with control swelling of 90.0%; conditions: route oral
[35] = system: Rattus norvegicus; experiment: Antiinflammatory activity on Zymosan-induced rat's paw edema(ZPE) after peroral administration of 100 mg/kg dose with control swelling of 85.5%; conditions: route oral; outline: as §2

SMILES: O=C(Nc1cccnc1)c1c(O)c2cccnc2n(-c2ccccc2)c1=O
- inhibition in vivo at 100 mg/kg [1]: 30.3%
- inhibition in vivo at 30 mg/kg [2]: 43.9%
- Swelling [3]: 50.8%
- Swelling [4]: 58.6%
- inhibition in vivo at 10 mg/kg [5]: 55.7%
- inhibition in vivo at 10 mg/kg [6]: 25.4%
- Swelling [7]: 28.9%
- inhibition in vivo at 100 mg/kg [8]: 75.3%
- inhibition in vivo at 10 mg/kg [9]: 44%
- inhibition in vivo at 25 mg/kg [10]: 62.9%
- inhibition in vivo at 3 mg/kg [11]: 40.9%
- inhibition in vivo at 100 mg/kg [12]: 75.3%
- Swelling [13]: 30.5%
- Swelling [14]: 53.2%
- inhibition in vivo at 3 mg/kg [15]: 20.2%
- Swelling [16]: 38.2%
- Swelling [17]: 60.5%
- inhibition in vivo at 10 mg/kg ([18]; Rattus norvegicus, po): 33.8%
- Inhibition ([18]; route oral, 10 mg/kg): 22.7%
- inhibition in vivo at 5 mg/kg [19]: 50%
- inhibition in vivo at 5 mg/kg [20]: 33.3%
- Swelling [21]: 44.4%
- inhibition in vivo at 100 mg/kg [22]: 30.5%
- inhibition in vivo at 3 mg/kg [23]: 21.9%
- Swelling [24]: 30.6%
- Swelling [25]: 50%
- inhibition in vivo at 25 mg/kg [26]: 42.1%
- inhibition in vivo at 100 mg/kg [27]: 30.5%
- inhibition in vivo at 30 mg/kg [28]: 40.7%
- inhibition in vivo at 10 mg/kg [29]: 41.2%
- inhibition in vivo at 100 mg/kg [30]: 30.8%
- Swelling [31]: 50.2%

SMILES: Cc1ccccc1NC(=O)c1c(O)c2cccnc2n(-c2ccccc2)c1=O
- inhibition in vivo at 100 mg/kg [32]: 16.9%
- inhibition in vivo at 100 mg/kg [1]: 11.7%
- inhibition in vivo at 100 mg/kg [33]: 16.6%
- Swelling [34]: 81.2%
- Swelling [35]: 75.5%
- inhibition in vivo at 100 mg/kg [30]: 9.8%
